Values after ≈ are worked out from the molar mass of the structure shown. Active and inactive are the calls of the source. The calls are words filed in the database; no cut-off is given here. Non-standard residues stand in square brackets, D forms with d. Residues, ends and D or L forms follow the SMILES beside them. Cha = N[C@@H](CC1CCCCC1)C(=O)O; Dab = NCC[C@H](N)C(=O)O
Experiments:
Format in all cases: functional
Staphylococcus aureus [1] = assay: Antibiofilm activity against methicillin-resistant Staphylococcus aureus LAC established catheter-associated biofilm model at 5 times MIC after 72 hrs relative to control
Escherichia coli [2] = assay: Antibacterial activity against Escherichia coli ATCC 25922 after 18 to 20 hrs by broth microdilution method
Summary of the method: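 Broth microdilution in tryptic soy broth: 2-fold dilutions mixed 1:1 with ~1.5 × 10^5 CFU/mL inoculum, final 0.5–32 μg/mL; 37 °C, 18–20 h. MIC taken as lowest concentration giving no visible growth. At least three independent experiments, one replicate each.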

Acinetobacter baumannii [3] = assay: Bactericidal activity against Acinetobacter baumannii ATCC 19606; conditions: ATCC 19606 = CIP 70.34 = JCM 6841, read-out: MBC99.9
Summary of the method: (§1)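 MBC from MIC plates at end point: 50 μL from each well with no visible growth plated on tryptic soy agar and counted. MBC taken as lowest concentration giving ≥99.9% fall in viable count relative to initial inoculum. Three independent experiments, one replicate each.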

Escherichia coli [4] = assay: Bactericidal activity against Escherichia coli ATCC 25922; conditions: read-out: MBC99.9; summary of the method: as §1
Enterococcus faecium = assay: Bactericidal activity against Enterococcus faecium ATCC 19434; conditions: read-out: MBC99.9; summary of the method: as §1
Staphylococcus aureus [5] = assay: Bactericidal activity against Staphylococcus aureus ATCC 29213; conditions: read-out: MBC99.9; summary of the method: as §1
Pseudomonas aeruginosa = assay: Bactericidal activity against Pseudomonas aeruginosa ATCC 27853 at 8 ug/ml after 24 hrs by time-kill assay
Summary of the method: (§2)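 Time-kill at 8, 16 and 32 μg/mL; survivors counted on tryptic soy agar at 0, 2, 4, 6 and 24 h. Three independent experiments, one replicate each.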

Staphylococcus aureus [6] = assay: Bactericidal activity against Staphylococcus aureus ATCC 29213 at 16 ug/ml after 4 hrs by time-kill assay relative to control; summary of the method: as §2
Staphylococcus aureus [7] = assay: Antibacterial activity against Staphylococcus aureus ATCC 29213 after 18 to 20 hrs in presence of 95% serum by broth microdilution method
Summary of the method: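 Same microdilution with human serum as medium: compound 2-fold diluted in 100% serum, mixed 1:1 with 90% serum holding ~1.5 × 10^5 CFU/mL, giving 95% serum and final 0.5–64 μg/mL. MIC read as no visible growth after incubation as for the broth test.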

Acinetobacter baumannii [8] = assay: Antibacterial activity against carbapenem-resistant Acinetobacter baumannii clinical isolate expressing beta-lactamase OXA-23, 24/40 after 18 to 20 hrs by broth microdilution method
Summary of the method: (§3)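 Broth microdilution in tryptic soy broth: 2-fold dilutions mixed 1:1 with ~1.5 × 10^5 CFU/mL bacterial suspension in TSB, final 0.5–32 μg/mL, 37 °C for 18–20 h. MIC = lowest concentration with no visible growth. At least three independent experiments, one replicate each.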

Enterobacter cloacae = assay: Antibacterial activity against carbapenem-resistant Enterobacter cloacae clinical isolate expressing beta-lactamase KPC-3, TEM1 after 18 to 20 hrs by broth microdilution method; summary of the method: as §3
Escherichia coli [9] = assay: Antibacterial activity against carbapenem-resistant Escherichia coli clinical isolate expressing beta-lactamase NDM after 18 to 20 hrs by broth microdilution method; summary of the method: as §3
Escherichia coli [10] = assay: Antibacterial activity against carbapenem-resistant Escherichia coli clinical isolate expressing beta-lactamase KPC3, TEM1 after 18 to 20 hrs by broth microdilution method; summary of the method: as §3
Klebsiella pneumoniae = assay: Antibacterial activity against carbapenem-resistant Klebsiella pneumoniae clinical isolate expressing beta-lactamase KPC after 18 to 20 hrs by broth microdilution method; summary of the method: as §3
Escherichia coli [11] = assay: Antibacterial activity against polymyxin-resistant Escherichia coli AR 0494 expressing mcr1 after 18 to 20 hrs by broth microdilution method; summary of the method: as §3
Escherichia coli [12] = assay: Antibacterial activity against polymyxin-resistant Escherichia coli UAMS-ECPR1 after 18 to 20 hrs by broth microdilution method; summary of the method: as §3
Staphylococcus aureus [13] = assay: Induction of cytoplasmic membrane depolarization in Staphylococcus aureus ATCC 29213 at >= 16 ug/ml by DiSC3(5) probe-based fluorescence assay
Summary of the method: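 S. aureus ATCC 29213 grown in TSB at 37 °C with shaking (200 rpm) for ~5 h after 1/100 dilution of an overnight culture. Cells washed twice in 5 mM HEPES (pH 7.2) with 5 mM glucose and resuspended in the same buffer. Loaded with 0.5 μM DiSC3(5) for 15 min at room temperature, then 100 mM KCl added. Compound given at 8–64 μg/mL final. Fluorescence read at ex 622/em 670 nm. Three independent experiments, ANOVA with Tukey HSD.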

Q: With `CC(C)C[C@H](NC(=O)[C@@H](Cc1ccccc1)NC(=O)[C@H](CCN)NC(=O)[C@H](Cc1ccccc1)NC(=O)[C@H](CCN)NC(=O)[C@@H](N)CC1CCCCC1)C(=O)N[C@@H](CCN)C(=O)N[C@H](CC(C)C)C(=O)N[C@@H](Cc1ccccc1)C(=O)N[C@@H](CO)C(N)=O` (H-[Cha][Dab]F[Dab][dF]L[Dab][dL]FS-NH2) as the molecule, how does the Activity (Staphylococcus aureus [1]) read?
A: 3 deltalog10CFU/ml

Q: And the MIC (Escherichia coli [2])?
A: 0.5 to 1 µg/mL (≈ 0.408 to 0.816 µM)

Q: And the MBC (Acinetobacter baumannii [3])?
A: 4 to 8 µg/mL (≈ 3.26 to 6.53 µM)

Q: What about the MBC (Escherichia coli [4]) of the same molecule?
A: 8 to 16 µg/mL (≈ 6.53 to 13.1 µM)

Q: And the MBC (Enterococcus faecium)?
A: 16 µg/mL (≈ 13.1 µM)

Q: What about the MBC (Staphylococcus aureus [5]) of the same molecule?
A: 8 µg/mL (≈ 6.53 µM)

Q: And the Activity (Pseudomonas aeruginosa)?
A: inactive

Q: And the Activity (Staphylococcus aureus [6])?
A: 3.1 deltalog10CFU/ml

Q: And the MIC (Staphylococcus aureus [7])?
A: 32 µg/mL

Q: What about the MIC (Acinetobacter baumannii [8]) of the same molecule?
A: 0.5 µg/mL (≈ 0.408 µM)

Q: And the MIC (Enterobacter cloacae)?
A: 0.5 µg/mL (≈ 0.408 µM)

Q: And the MIC (Escherichia coli [9])?
A: 0.5 µg/mL (≈ 0.408 µM)

Q: And the MIC (Escherichia coli [10])?
A: 0.5 to 1 µg/mL (≈ 0.408 to 0.816 µM)

Q: What about the MIC (Klebsiella pneumoniae) of the same molecule?
A: 1 to 2 µg/mL (≈ 0.816 to 1.63 µM)

Q: And the MIC (Escherichia coli [11])?
A: 0.5 µg/mL (≈ 0.408 µM)

Q: What about the MIC (Escherichia coli [12]) of the same molecule?
A: < 0.5 µg/mL

Q: And the Activity (Staphylococcus aureus [13])?
A: Active

— ChEMBL document CHEMBL4052819 (2017)
